# Screening results from PubChem.
# Hits are enriched below; roughly 2% of the tested compounds scored in any of these assays.
# Hck-Nef inh – inhibitors of Nef-activated human Hck kinase, primary screen, biochemical, Z-Lyte FRET, 384-well, Hck-YEEI | Recombinant Hck-YEEI plus Nef, Z-Lyte FRET kinase assay | inhibition, % at 20 µM | 0.68% of 220,000 active;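 active means Hck-Nef kinase inhibition above about 50%, limit read from the data; inactive means inhibition below that limit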;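 further: 0% = DMSO with Hck plus Nef and 100% = Hck alone without Nef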
# eIF4E-4G inh – eIF4E–eIF4G protein interaction inhibitors, primary screen, biochemical, uHTS, TR-FRET, eIF4GI fragment | Eukaryotic translation initiation factor 4E (Mus musculus) + Eukaryotic translation … | TR-FRET eIF4E-eIF4GI(517-606) binding, 2 h | inhibition, % at 21.7 µM | 0.37% of 220,000 active | AID 782, 2007;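 further: 0% = full FRET control wells and 100% = background wells lacking eIF4GI fragment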
# Target sequence (P63073 whole entry, looked up, the tested form may be a part): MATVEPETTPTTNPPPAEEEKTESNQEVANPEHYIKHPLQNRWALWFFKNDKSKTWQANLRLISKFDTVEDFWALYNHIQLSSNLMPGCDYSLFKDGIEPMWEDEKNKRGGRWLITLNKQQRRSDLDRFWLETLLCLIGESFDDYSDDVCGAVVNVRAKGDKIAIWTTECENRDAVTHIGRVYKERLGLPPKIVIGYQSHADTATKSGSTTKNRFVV
# Target sequence (Q04637 whole entry, looked up, the tested form may be a part): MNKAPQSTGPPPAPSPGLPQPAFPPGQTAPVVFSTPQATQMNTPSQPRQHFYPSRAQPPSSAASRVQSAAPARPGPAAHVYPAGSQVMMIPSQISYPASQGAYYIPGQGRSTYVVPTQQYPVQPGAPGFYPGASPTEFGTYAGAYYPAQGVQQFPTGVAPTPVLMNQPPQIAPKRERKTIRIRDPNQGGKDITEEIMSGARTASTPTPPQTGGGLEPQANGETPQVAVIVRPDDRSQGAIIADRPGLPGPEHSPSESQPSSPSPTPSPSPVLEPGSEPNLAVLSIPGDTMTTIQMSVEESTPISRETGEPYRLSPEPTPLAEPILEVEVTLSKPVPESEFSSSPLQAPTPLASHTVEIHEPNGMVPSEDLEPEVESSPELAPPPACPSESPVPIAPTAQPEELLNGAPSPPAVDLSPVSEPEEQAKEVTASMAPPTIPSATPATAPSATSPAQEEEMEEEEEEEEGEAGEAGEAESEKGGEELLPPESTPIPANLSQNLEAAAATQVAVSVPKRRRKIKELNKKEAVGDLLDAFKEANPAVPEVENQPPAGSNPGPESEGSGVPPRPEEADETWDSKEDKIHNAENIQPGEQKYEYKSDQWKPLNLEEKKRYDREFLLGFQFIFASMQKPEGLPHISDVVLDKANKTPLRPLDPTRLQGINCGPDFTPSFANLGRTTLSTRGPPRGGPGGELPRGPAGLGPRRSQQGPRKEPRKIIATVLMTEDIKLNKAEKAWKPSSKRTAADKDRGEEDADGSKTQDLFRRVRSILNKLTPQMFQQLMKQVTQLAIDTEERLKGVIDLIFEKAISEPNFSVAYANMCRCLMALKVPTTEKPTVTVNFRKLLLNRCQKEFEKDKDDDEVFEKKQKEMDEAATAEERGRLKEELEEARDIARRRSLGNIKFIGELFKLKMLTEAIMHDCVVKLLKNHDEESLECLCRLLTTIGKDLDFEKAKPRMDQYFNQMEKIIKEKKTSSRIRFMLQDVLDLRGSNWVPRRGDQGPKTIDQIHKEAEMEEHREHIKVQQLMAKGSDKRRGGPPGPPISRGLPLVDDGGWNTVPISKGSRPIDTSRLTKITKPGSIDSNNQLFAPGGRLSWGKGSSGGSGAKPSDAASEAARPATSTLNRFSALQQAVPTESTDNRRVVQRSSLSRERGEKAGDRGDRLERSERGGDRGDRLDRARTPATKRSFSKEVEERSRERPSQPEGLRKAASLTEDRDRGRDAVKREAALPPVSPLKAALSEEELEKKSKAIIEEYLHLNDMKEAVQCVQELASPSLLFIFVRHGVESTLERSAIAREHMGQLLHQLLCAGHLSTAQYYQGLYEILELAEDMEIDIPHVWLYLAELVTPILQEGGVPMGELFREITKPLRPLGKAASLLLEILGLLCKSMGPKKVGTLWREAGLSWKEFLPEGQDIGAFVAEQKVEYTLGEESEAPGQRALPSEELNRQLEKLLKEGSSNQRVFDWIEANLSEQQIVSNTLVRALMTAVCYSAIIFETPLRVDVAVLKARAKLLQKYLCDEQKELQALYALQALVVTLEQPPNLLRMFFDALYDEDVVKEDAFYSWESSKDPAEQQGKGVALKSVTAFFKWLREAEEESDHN
# NCF1 inh – p47phox/p22phox peptide binding inhibitors, primary screen, biochemical, uHTS, NADPH oxidase regulatory subunit | 0.53% of 220,000 active | fluorescence polarization, 2 h | AID 1274, 2008 | Neutrophil cytosol factor 1 (Homo sapiens), P14598 | inhibition, % at 24.7 µM;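 further: 0% = p47phox with labelled peptide and 100% = labelled peptide alone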
# 14-3-3 Bad PPI – inhibitors of 14-3-3 zeta/Bad binding, primary screen, biochemical, TR-FRET, bovine 14-3-3 zeta. 14-3-3 protein zeta/delta (Bos taurus), P63103. TR-FRET 14-3-3zeta/Dy647-pBad peptide displacement, 1 h. inhibition, % at 21.7 µM. 0.71% of 220,000 active. AID 781, 2007;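 active means inhibition above about 70%, limit read from the data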;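 further: 0% = full 14-3-3 plus peptide FRET controls and 100% = background without 14-3-3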
# Diaph act CS – compounds boosting diaphorase resazurin reduction – biochemical, uHTS, resorufin fluorescence, counter-screen for diaphorase-coupled primary assays, primary screen. Diaphorase/resazurin coupled assay, 16 min; hits give high values; 1 = vehicle wells, 0 = NADH-free wells. activation factor at 20 µM. 0.005% of 190,000 active. AID 1229, 2008;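 active means diaphorase activity raised at least twofold by the compound at 20 µM; inactive means activation factor below 2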
#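 Assay system: Purified diaphorase enzyme from Clostridium kluyveri | Amount: Enzyme 0.07 U/mL final | Dosing: Compound 20 µM once, DMSO 1% | Timing: 16 min reaction at room temperature | Detection: Fluorescence, excitation 544 nm and emission 590 nm | Evaluation: Higher resorufin formation from activation or reduction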
# * hit, by the source's call; · = no result shown.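 How the source made its calls, unless noted: active means inhibition above about 30% (limit read from the data); inactive means the rest.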
SMILES,Hck-Nef inh,eIF4E-4G inh,NCF1 inh,14-3-3 Bad PPI,Diaph act CS
CCCNC(=O)c1c(N)n(CC2CCCO2)c2nc3ccccc3nc12 (centres undefined),57.3*,-0.6,-24.1,-6.3,0.8
CC(C)(C)NC(=S)/N=C(\N)N[N+](=O)[O-],20.8,-1.6,-3.4,-17.6,0.9
O=C(c1ccc(Cl)cc1)C1CCCN(Cc2ccc3nonc3c2)C1 (centres undefined),11.5,5.8,47.8*,-5.1,0.9
OC(c1ccc(F)cc1)(c1ccc(F)cc1)[C@@H]1CCCN1,-1.3,-7.7,43.4*,-9.3,0.8
c1ccc(-c2ccc(-c3n(-c4ccccn4)c4ccccc4[n+]3-c3ccccn3)cc2)cc1,23.2,-7.5,34.2*,12.0,0.8
O=C(C(=O)N1CCOCC1)c1cn(Cc2ccc(F)cc2)c2ccccc12,25.3,0.3,-5.2,-0.1,·
C=CCN1C(=O)/C(=C/c2cccs2)C(=O)NC1=S,-0.2,16.4,-2.3,21.7,1
COc1cc(/C=C(/C)[N+](=O)[O-])ccc1OCc1ccccc1Cl,18.8,22.6,0.4,10.7,0.9
CSc1nnc(C2CCNCC2)n1C,-1.5,5.6,-4.6,87.2*,1
CCOc1ccccc1N1C(=O)NC(=O)C(CCc2ccncc2)(CCc2ccncc2)C1=O,9.8,0.4,-1.0,16.4,1
O=c1[nH]c(=O)n(-c2ccc(Br)cc2)c(O)c1C=NCCN1CCCCC1,9.9,92.8*,5.4,0.3,·
COc1ccc(CCNCc2ccc(F)cc2)cc1OC,-2.1,0.8,-14.8,-10.2,0.9
Cc1ccc(/C=C2\C(=O)NC(=S)N(c3ccccc3F)C2=O)s1,2.7,20.1,-15.3,16.1,0.9
CCN1CCN(Cc2ccc(OC(F)(F)F)cc2)CC1,0.0,0.4,-7.9,85.0*,1
NC(=O)c1ccc(C(=O)Nc2ccc([As](=O)(O)O)cc2)cc1,1.1,90.4*,0.2,1.4,·
Cc1nc2cc(C(F)(F)F)ccc2n1C1CCN(Cc2nnnn2CCc2ccccc2)CC1,12.5,5.5,-20.3,0.4,0.7
O=C1NC(=O)C(CCc2ccncc2)(CCc2ccncc2)C(=O)N1Cc1ccccc1,21.3,87.4*,-12.0,-8.6,0.9
CN(C)c1ccc(CN2CC=C(c3ccc(F)cc3)CC2)cc1,1.4,10.0,-5.7,73.2*,0.9
C=CCn1c(O)c(/C(C)=N/N2CCCCCC2)c(=O)[nH]c1=O,17.3,0.7,-12.5,0.5,·
Clc1ccccc1CN1CCN(c2ccccc2)CC1,-0.6,1.0,-0.8,83.5*,0.9
OC(c1ccccc1)(c1ccccc1)C1CCNCC1,-1.8,-2.5,-8.8,-2.6,0.9
C/C(=N\N1CCCCCC1)c1c(O)n(C2CCCCC2)c(=O)[nH]c1=O,8.7,44.7*,-0.7,-15.7,·
N#CC1=C(N)Oc2c(c(=O)sc3ccccc23)C1c1cccnc1 (centres undefined),-0.1,-0.9,-7.1,-1.5,1
CC1CN=C(Nc2ccc(F)c(Cl)c2)S1 (centres undefined),-15.9,2.0,-1.9,11.9,·
O=c1[nH]c2ccccc2n1CCCN1CCC(n2c(=O)[nH]c3cc(Cl)ccc32)CC1,-3.3,0.1,-6.0,92.3*,1.1
COC(=O)Nc1ccc(N=C(N)N[N+](=O)[O-])cc1,20.0,-2.4,-2.6,-13.6,0.8
Cc1ccccc1OCCCn1cc(C(=O)C(=O)N2CCOCC2)c2ccccc21,1.4,-2.4,-4.7,-2.0,0.9
CN(C)[C@@H]1C(=O)C(C(N)=O)=C(O)[C@@]2(O)C(=O)C3=C(O)c4c(O)cccc4[C@@](C)(O)[C@H]3[C@H](O)[C@@H]12,8.7,46.9*,-9.4,89.3*,0.5
